# An excerpt weighted towards active compounds, which were near 3.6% of everything screened.
# RAM network inh – yeast RAM network inhibition | AID 868 | inhibition, % at 50 µM | S. cerevisiae dse1pr::URA3 reporter, 5-FOA growth OD615, 2 d; analog-sensitive cbk1-as2 kinase mutant strain | actives 1.8% (n = 190,000);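 active means inhibition above a set limit, 3 SD over mean compound inhibition, cut at about 8.4% in these data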;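 further: 0% = DMSO-only wells with no growth and 100% = 10 µM 1-NA-PP1 full growth; inhibition rescues growth on 5-FOA so higher OD means more RAM inhibition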
# BB579 growth dn – yeast BB579 growth reduction in restrictive medium; S. cerevisiae BB579 growth, OD615, 48 h; inhibition, % at 10 µM; actives 0.51% (n = 140,000); AID 804;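 active means inhibition above a set limit, 3 SD over the mean compound inhibition, cut at about 44% in these data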
#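 System: Saccharomyces cerevisiae DeaD strain BB579, replicative lifespan model yeast | Buffer or medium: Restrictive glucose-based CSMM-D medium | Times: 4 h preincubation and 48 h exposure at 30 °C | Detection: OD615 turbidity measurement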
# Measles CPE – protection of cells from measles virus; Measles virus-infected cells, CPE protection, absorbance; protection (pct of control), % at 4 µM; actives 1.5% (n = 140,000); AID 841; in the data active means protection mostly above about 24%, no sharp cut-off; inactive means mostly below about 26%
# Yeast lifespan up – yeast lifespan extension; inhibition of the nicotinamide effect, % at 10 µM; AID 775; S. cerevisiae growth with nicotinamide, OD615; deaD strain in restrictive glucose medium; actives 0.68% (n = 130,000);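 active means inhibition above a set limit, placed 3 SD over the median of all compounds, cut at about 26% in these data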;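 further: 0% = nicotinamide-treated wells and 100% = cells grown without nicotinamide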
#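 assay system = DeaD-strain S. cerevisiae | buffer or medium = restrictive glucose medium | reagent = 1.5 mM nicotinamide | compound = 10 µM single point, 0.25% DMSO | incubation = 48 h compound exposure at 30 °C, humidified | signal = OD615 measurement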
# Phagocytosis inh – macrophage phagocytosis inhibition; J774A.1 macrophage IgG-bead phagocytosis, imaging; inhibition, % at 5 µM; actives 0.07% (n = 110,000); AID 1029;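 active means inhibition above the mean of the plate negative controls plus 5 SD, cut at about 13% in these data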;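 further: phagocytic index as fraction of beads internalized from green versus red external bead signal; plate controls were DMSO negative control for no effect and cytochalasin-D positive control for full effect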
# * hit, by the source's call; x = no result given.
SMILES,RAM network inh,BB579 growth dn,Measles CPE,Yeast lifespan up,Phagocytosis inh
Clc1ccc(SCc2cn3ccsc3n2)cc1,0,-12,57*,-30,0
O=C(O)C(Sc1ccncn1)c1ccccc1 (stereo not given),2,x,x,x,x
COC(=O)c1cc(=O)n(-c2ccc(F)cc2)c(=Nc2ccc(F)cc2)s1,0,-32,4,29*,x
NCCc1nnc(SCc2ccccc2)o1,1,-15,12,-2,0
Cc1ccc(S(=O)(=O)N(CC(=O)NC2CCCC2)c2cccc(C)c2)cc1,1,-50,19,7,2
COc1cc(OC)cc(C(=O)NCc2ccc(-n3cccc3)cc2)c1,11*,x,x,x,x
O/N=C/c1ccc(-c2cc(Cl)ccc2Cl)o1,4,-40,43*,-3,-6
COc1cc(S(=O)(=O)N(CCc2ccccc2)Cc2cccs2)ccc1-n1cnnn1,9.1*,-49,11,x,x
Cn1c(CCNC(=O)c2ccc(Cl)c(Cl)c2)nnc1SCc1ccc(Cl)c(Cl)c1,8.8*,-73,7,4,-1
COc1ccc(C(=O)NCC(=O)NCC(=O)OCc2ccc(Br)cc2)cc1,0,x,x,x,x
Cc1ccc(S(=O)(=O)N(C)C)cc1NC(=O)COC(=O)/C=C/c1cnc2ccccc2n1,8.9*,x,x,x,x
O=C(Nc1ccccc1)OCCNC(=O)c1cccc(Cl)c1,0,-2,29*,-9,0
Cc1noc(C)c1S(=O)(=O)NCCCN1CCN(Cc2ccccc2)CC1,-1,-23,30*,-5,x
CCNc1nc(=S)nc(NCc2ccccc2)[nH]1,2,x,x,x,x
COc1ccccc1-n1cc(C(=O)N2CCCC(CO)(Cc3ccccc3C)C2)cn1 (stereo not given),4,x,x,x,x
Cn1c(-c2ccc(F)cc2)cnc1NCc1ccc(F)cc1,2,-59,5,9,1
COc1ccc(C2(c3ccc(O)cc3O)CC(c3ccccc3Cl)NC(=S)N2)cc1 (stereo not given),1,x,x,x,x
COc1ccc(-c2cnc3c(c2)CCC3(C#N)C#N)cc1,1,-17,23,0,x
COc1cccc(/C=C/C(=O)OCC(=O)Nc2ccc(S(=O)(=O)N3CCCC3)cc2)c1,9.8*,-35,14,-2,-1
COc1cc(OC)cc(C(=O)NC(=S)NCCc2ccccc2)c1,10*,-1,2,-21,-1
CCOC(=O)c1nsnc1NCCSC(=N)N,1,-19,5,4,-2
CC(C)C(NC(=O)C1CCCCC1)C(=O)NC1=NCCS1 (stereo not given),2,7,2,3,0
Cc1nn(C(C)(C)C)c(OC(=O)c2ccc(Br)o2)c1Sc1ccccc1,11*,-27,4,33*,x
COc1ccc(C(=O)NNC(=S)NC(=O)c2ccco2)cc1,2,-17,3,33*,x
CCN(CC)S(=O)(=O)c1cccc(C(=O)N2CC(O)CC2C(=O)OC)c1 (stereo not given),0,-25,13,-3,0
SMILES,RAM network inh,BB579 growth dn,Measles CPE,Yeast lifespan up,Phagocytosis inh
CN(C(=O)c1cc2ccccc2oc1=O)C1(C)CCS(=O)(=O)C1 (stereo not given),2,x,x,x,x
COc1ccc(NC(=O)Cn2cnc3sc(C)c(S(=O)(=O)N4CCN(C)CC4)c3c2=O)cc1OC,4,x,x,x,x
O=C(COc1ccc(Br)cc1Cl)NC(=O)NCc1ccccc1,8.8*,-32,16,7,2
COC(=O)c1c(NC(=O)CN2CCN(c3ccccc3)CC2)c2c(C)cccc2n1C,2,-29,42*,1,-1
Clc1ccc(-c2nnc3n2CCCCC3)cc1,2,-50,79*,-11,-1
O=C(NCCN1CCOCC1)c1cc(-c2ccc(Br)cc2)on1,1,-1,12,-4,1
FC(F)(F)c1ccc(C2NCCc3sccc32)cc1 (stereo not given),-1,x,x,x,x
O=C(NNC(=O)c1cccs1)c1ccco1,-1,x,x,x,x
CC1(C)CC(=O)C(N=Nc2cc3c(cc2[N+](=O)[O-])OCCO3)=C(O)C1,9.5*,x,x,x,x
CCCn1c(SCC(=O)Nc2nc(C)c(C(=O)OC)s2)nnc1C(C)C,0,-40,31*,-17,0
CCCc1cc(C(=O)NC2CCCC2)no1,2,-1,13,-9,0
O=S(=O)(c1ccc(F)c2ccccc12)N1CCCCC1,8.9*,-6,5,-20,x
CCN1C(=O)/C(=C2\SC(=S)N(CCCOC)C2=O)c2ccccc21,9.5*,-29,25,-5,x
COc1ccc(NC(=O)c2cc3c(Cl)nc4ccccc4c3s2)cc1OC,5,-36,9,-3,-17
COc1ccccc1NC(=O)N(Cc1ccc2c(c1)OCO2)Cc1nc2ccccc2c(=O)[nH]1,8,-58,2,-9,-2
O=Cc1cnc(N2CCOCC2)nc1,1,-21,4,-5,-2
CCOc1cc(C)c(-c2onc(C(F)(F)F)c2-c2csc(C)n2)c(O)c1,0,-48,45*,-12,-1
CCC(=O)c1ccc(OCC(O)CN2CCOCC2)cc1 (stereo not given),0,-12,6,-7,-2
Cn1ccnc1SCC(=O)c1ccc(Br)cc1,0,-15,25,-2,4
Cc1ccc(Oc2cnc3ccccc3n2)cc1,1,-26,67*,-17,3
O=C(C1CCCO1)N1CCN(C(=S)Nc2ccc(F)c(Cl)c2)CC1 (stereo not given),0,x,x,x,x
O=C(COC(=O)CCCOc1ccc(Cl)cc1Cl)Nc1cccc(Cl)c1,11*,24,3,-4,-4
CCn1c(SCC(=O)Nc2nc3ccccc3s2)nc2c(c1=O)SC(C)C2 (stereo not given),1,0,1,-8,x
CC(=O)O/N=C/c1c(N2CCOCC2)n(C)c2ccccc12,0,79*,7,-10,x
COc1ccc(NC(=O)/C(Cl)=C(/Cl)S(=O)Cc2ccccc2)cn1 (stereo not given),1,-58,0,53*,7
SMILES,RAM network inh,BB579 growth dn,Measles CPE,Yeast lifespan up,Phagocytosis inh
CS(=O)(=O)NCc1ccc(C(=O)O)cc1,3,x,x,x,x
CCOC(=O)COc1cc(N)c(Cl)cc1Cl,2,x,x,x,x
COC(=O)Nc1cc(C(F)(F)F)ccc1N1CCN(c2ccccc2)CC1,5,-24,6,-2,90*
Cc1ccc(-n2c(C)cc(/C=N/NC(=O)c3ccc(CN4CCOCC4)cc3)c2C)cc1,3,-61,71*,-25,-2
CO/N=C/C(=N\Nc1ccc(OC)cc1)C(=O)c1ccc(F)cc1,9.2*,x,x,x,x
CCOC(=O)C1=C(C)N(CCCCCC(=O)O)C(=O)NC1c1ccccc1Cl (stereo not given),4,-27,16,0,x
CCN1C(=O)CSc2ccc(C(=O)NC3CCCCC3)cc21,8.7*,-27,27,0,-3
Clc1ccc2nc(SCc3nnc(-c4ccccc4)o3)[nH]c2c1,2,-37,11,-14,-2

# Compound activity deposited in PubChem BioAssay by several laboratories.
